Laboratory results reported in paper PMC6605687 (The Journal of General Physiology, 2019).
Numbering of substitutions follows the chain as printed. “Also recorded” adds a separate entry of the source. Like-named read-outs stand apart in the source and are kept apart here.

Tests used:
Type in all cases: cell-based
[1] = biological target: T1, rat P2X2 receptor (rP2X2R) WT (Rattus norvegicus, UniProt P49653); conditions: for Fold increase in EC50 (reduced apparent affinity) compared with ATP: agonist versus ATP; for Reduction in efficacy: relative to ATP; for Imax agonist/Imax ATP (%): maximal current compared to that elicited by 1 mM of ATP, same cell; for Apparent affinity / potency (in words) / Efficacy (in words) / Macroscopic currents elicited (in words): WT P2X2Rs; for Apparent affinity / potency (in words) / Efficacy (in words): compared with ATP; for Macroscopic currents elicited (in words): concentrations of up to 1 mM
T1 sequence (P49653 1-472): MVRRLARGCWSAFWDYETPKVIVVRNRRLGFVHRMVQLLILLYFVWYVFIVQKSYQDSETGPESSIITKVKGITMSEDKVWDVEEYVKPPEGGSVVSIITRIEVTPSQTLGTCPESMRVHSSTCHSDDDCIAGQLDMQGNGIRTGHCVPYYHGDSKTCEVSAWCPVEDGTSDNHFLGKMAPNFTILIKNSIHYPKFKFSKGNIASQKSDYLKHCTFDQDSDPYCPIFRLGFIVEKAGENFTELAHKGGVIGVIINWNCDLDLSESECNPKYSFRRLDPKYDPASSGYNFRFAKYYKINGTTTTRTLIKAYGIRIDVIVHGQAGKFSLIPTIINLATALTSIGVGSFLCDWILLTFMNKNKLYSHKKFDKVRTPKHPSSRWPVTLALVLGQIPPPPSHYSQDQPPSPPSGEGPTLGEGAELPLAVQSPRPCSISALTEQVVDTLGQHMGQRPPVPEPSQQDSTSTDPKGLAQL
Summary of the method: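 Collagenase-digested Xenopus oocytes were injected with WT rP2X2 mRNA (30 ng) and kept in L-15 at 18°C. Two-electrode voltage clamp was done 1–2 days later at −40 mV in ND96 (pH 7.4). Agonists were freshly dissolved in ND96 at pH 7.4. Responses were normalised to 1 mM ATP current in the same cell, and Hill fits gave EC50 and nH. Relative efficacy is the agonist maximal current versus 1 mM ATP. Results are mean ± SEM, compared by one-way ANOVA with Dunnett's test.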

[2] = biological target: T2, rP2X2-3T receptors (Rattus norvegicus, UniProt P49653, C348T/C430T/C9T); assay: Single channel outside-out patch-clamp recordings, HEK-293 cells; conditions: agonist 1 µM, mean ± SEM
T2 sequence (P49653 1-472 C9T/C348T/C430T): T1 sequence (P49653 1-472) with C9T, C348T, C430T
Summary of the method: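 HEK-293 cells were co-transfected by calcium phosphate with rP2X2-3T DNA plus GFP DNA to mark transfected cells, then recorded within 24 h. Outside-out patches were held at −120 mV. Pipette contained 147 NaF, 10 EGTA and 10 HEPES (mM, pH 7.3). Agonist at 1, 10 or 100 µM in extracellular saline (pH 7.3) was applied by fast perfusion for 10 s per 12-s sweep, at 1-min intervals. Amplitudes came from Gaussian fits to all-points histograms, with 2–5 sweeps averaged per patch.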

[3] = biological target: T3, rP2X2 Val70Vah (Rattus norvegicus, UniProt P49653); assay: Two-electrode voltage clamp, oocytes expressing rP2X2 Val70Vah
T3 sequence (P49653 1-472): T1 sequence (P49653 1-472)

[4] = biological target: T4, rP2X2 Thr184Ser (Rattus norvegicus, UniProt P49653, T184S); assay: Two-electrode voltage clamp, oocytes expressing rP2X2 Thr184Ser
T4 sequence (P49653 1-472 T184S): T1 sequence (P49653 1-472) with T184S
Summary of the method: (§1)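 Mutations were made by site-directed mutagenesis. Xenopus oocytes were injected with rP2X2 mRNA and incubated in L-15 at 18°C. Two-electrode voltage clamp was done 1–2 days later at −40 mV under ND96 perfusion (pH 7.4). ATP concentration-response currents were normalised and fitted to a one-component Hill equation for EC50 and Hill coefficient. Results are mean ± SEM, tested by one-way ANOVA with Dunnett's test against WT.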

[5] = biological target: T5, rP2X2 Thr184Val (Rattus norvegicus, UniProt P49653, T184V); assay: Two-electrode voltage clamp, oocytes expressing rP2X2 Thr184Val
T5 sequence (P49653 1-472 T184V): T1 sequence (P49653 1-472) with T184V
Summary of the method: as §1

[6] = biological target: T6, rP2X2 Ile185Val (Rattus norvegicus, UniProt P49653, I185V); assay: Two-electrode voltage clamp, oocytes expressing rP2X2 Ile185Val
T6 sequence (P49653 1-472 I185V): T1 sequence (P49653 1-472) with I185V
Summary of the method: as §1

[7] = biological target: T7, rP2X2 Ile185Vah (Rattus norvegicus, UniProt P49653); assay: Two-electrode voltage clamp, oocytes expressing rP2X2 Ile185Vah; conditions: Ile185Vah, mean ± SEM
T7 sequence (P49653 1-472): T1 sequence (P49653 1-472)
Summary of the method: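 The backbone ester was introduced by nonsense suppression. TAG-mutant rP2X2 mRNA was co-injected into Xenopus oocytes with tRNA enzymatically aminoacylated with 2-hydroxyisovaleric acid. Uncharged tRNA co-injection served as the negative control. After incubation at 18°C, two-electrode voltage clamp was done at −40 mV in ND96 (pH 7.4). ATP concentration-response data were normalised and Hill-fitted for EC50 and nH, given as mean ± SEM.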

[8] = WT rP2X2R, Xenopus oocytes, −40 mV, mean ± SEM

| Compound | EC50 [1] [µM] | Fold increase in EC50 (reduced apparent affinity) compared with ATP ([1]; WT rP2X2R) | nH (Hill coefficient) ([1]; WT rP2X2R, mean ± SEM) | Imax agonist/Imax ATP (%) ([1]; WT rP2X2R) | Apparent affinity / potency (in words) [1] | Efficacy (in words) [1] | also measured |
| --- | --- | --- | --- | --- | --- | --- | --- |
| Nc1ncnc2c1ncn2[C@@H]1O[C@H](COP(=O)(O)OP(=O)(O)OP(=O)(O)O)C[C@H]1O [C3′-dATP, 3′-deoxyadenosine-5′-triphosphate] | 83 ± 4 | threefold | 2.6 ± 0.1 | 67 ± 2 |  |  | Reduction in efficacy ([1]; WT rP2X2R): ~30% |
| Nc1ncnc2c1ncn2[C@@H]1O[C@@]2(COP(=O)(O)OP(=O)(O)OP(=O)(O)O)CO[C@@H]1[C@@H]2O [LNA-ATP, locked nucleic acid–ATP] |  |  | 1.8 ± 0.1 | 66 ± 1 | apparent affinity indistinguishable from ATP; also recorded: ATP-like apparent affinity | significantly reduced efficacy; also recorded: only a minor decrease in efficacy | EC50 [1, 8]: 27 ± 1 µM; SDopen (SD of the open state amplitude) [2]: 1.03 ± 0.1; Unitary current ([2]; outside-out patch, −120 mV): −3.58 ± 0.4 pA |
| O=P(O)(O)OP(=O)(O)OP(=O)(O)OC[C@H]1O[C@@H](n2cnc3c(O)ncnc32)[C@H](O)[C@@H]1O [ITP, Inosine 5′-triphosphate] |  |  |  |  |  |  | Macroscopic currents elicited (in words) [1]: failed to evoke any currents |
| Nc1ncnc2c1ncn2[C@H]1CC[C@@H](COP(=O)(O)OP(=O)(O)OP(=O)(O)O)O1 [C2′-C3′-ddATP, 2′,3′-dideoxyadenosine-5′-triphosphate] |  |  |  |  | even less potent agonist; also recorded: further decreased apparent affinity and efficacy |  |  |
| Nc1ccn([C@@H]2O[C@H](COP(=O)(O)OP(=O)(O)OP(=O)(O)O)[C@@H](O)[C@H]2O)c(=O)n1 [CTP, Cytidine 5′-triphosphate] | 370 ± 30 |  |  | 105 ± 4 |  | did not alter efficacy; also recorded: ATP-like efficacy | nH (Hill coefficient) ([3]; Val70Vah): 2.6 ± 0.1; Fold increase in EC50, Val70Vah versus WT ([3]; Val70Vah compared with WT): fivefold; EC50 ([3]; Val70Vah, mean ± SEM): 2 mM; EC50 [4]: 156 ± 30 µM; EC50 [5]: 11.7 mM; Fold increase in EC50 (reduction in sensitivity), Thr184Val versus WT ([5]; Thr184Val compared with WT): ~30 fold; EC50 [6]: 144 ± 30 µM; EC50 [7]: 1.1 mM |
| Nc1ncnc2c1ncn2[C@H]1C[C@H](O)[C@@H](COP(=O)(O)OP(=O)(O)OP(=O)(O)O)O1 [C2′-dATP, 2′-deoxyadenosine-5′-triphosphate] | > 300 |  |  |  |  |  |  |
| Nc1ncnc2c1ncn2[C@@H]1O[C@H](COP(=O)(O)OP(=O)(O)OP(=O)(O)O)[C@@H](O)[C@H]1F [C2′-F-dATP, 2′-fluoro-2′-deoxyadenosine-5′-triphosphate] | 52 ± 6 | twofold | 2.1 ± 0.1 | 60 ± 2 |  |  | Reduction in efficacy ([1]; WT rP2X2R): ~40% |
| Nc1ncnc2c1ncn2[C@@H]1O[C@H](COP(=O)(O)OP(=O)(O)OP(=O)(O)O)[C@@H](O)[C@@H]1O [Ara-ATP, Ara-adenosine 5′-triphosphate] |  |  |  |  | lower apparent affinity than ATP | greatly reduced efficacy | EC50 [1, 8]: > 100 µM |
| Nc1ncnc2c1ncn2[C@@H](CO)O[C@@H](CO)COP(=O)(O)OP(=O)(O)OP(=O)(O)O [UNA-ATP, unlocked nucleic acid–ATP] |  |  |  |  |  |  | Macroscopic currents elicited (in words) [1]: failed to elicit macroscopic currents; also recorded: does not elicit macroscopic current responses; also recorded: did not act as an agonist |
| O=c1ccn([C@@H]2O[C@H](COP(=O)(O)OP(=O)(O)OP(=O)(O)O)[C@@H](O)[C@H]2O)c(=O)[nH]1 [UTP, uridine 5′-triphosphate] | 12000 | 400 fold |  |  |  | significantly reduced efficacy |  |
